The source of these data is ChEMBL document CHEMBL4396914, “Discovery of new azoles with potent activity against Candida spp. and Candida albicans biofilms through virtual screening” (Eur J Med Chem, 2019).

The test system of series [1] is Candida albicans. Description: Antifungal activity against Candida albicans by broth dilution assay. It counts as functional. In short, it runs like this: (§1)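 CLSI broth microdilution in RPMI 1640 with MOPS at pH 7.0. Inoculum taken from 24-h Sabouraud subcultures, final 0.5-2.5×10^3 cfu/ml. Compounds in DMSO, twofold series 1024-0.125 µg/ml final. Incubated 48 h at 35 °C. MIC is the lowest concentration giving complete inhibition of visible growth. Fluconazole served as the reference.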
Background: Broth dilution looks for growth in wells or tubes with falling amounts of substance.

In another series the test system is Candida parapsilosis. The series can be described thus: Antifungal activity against azole-susceptible Candida parapsilosis ATCC 90018 assessed as reduction in fungal growth incubated for 48 hrs by broth microdilution method. It counts as functional. To be noted: Lodderomyces parapsilosis, ATCC 90018, 48 h. In short, it runs like this: as §1
For series [2], the system named is Candida albicans. Description: Antifungal activity against azole-susceptible Candida albicans ATCC 90028 assessed as reduction in fungal growth incubated for 48 hrs by broth microdilution method. The class given is functional. To be noted: ATCC 90028, 48 h. The method in brief:
as §1

A further series deals with Pichia kudriavzevii. Description: Antifungal activity against azole-susceptible Candida krusei ATCC 6258 assessed as reduction in fungal growth incubated for 48 hrs by broth microdilution method. The class given is functional. To be noted: ATCC 6258, 48 h. In short, it runs like this: as §1
The next series concerns Candida tropicalis. The series can be described thus: Antifungal activity against azole-resistant Candida tropicalis assessed as reduction in fungal growth incubated for 48 hrs by broth microdilution method. The class given is functional. The method in brief:
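CLSI broth microdilution in RPMI 1640 (glutamine, no bicarbonate) buffered to pH 7.0 with MOPS. Azole-resistant clinical C. tropicalis isolate, stored at -80 °C in glycerol, subcultured twice on Sabouraud dextrose agar. Inoculum from 24-h subcultures, final 0.5 to 2.5×10^3 cfu/ml. Compounds in DMSO, twofold final 1024–0.125 µg/ml. Incubated 35 °C, 48 h. MIC = lowest concentration fully inhibiting visible growth.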

The test system of a further series is U-937. Description: Cytotoxicity against human U937 cells assessed as cell viability at 0.125 to 32 ug/ml incubated for 24 to 48 hrs by MTT assay. The class given is cell-based. The method in brief:
(§2)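 MTT assay on U937 monocytic cells, 4×10³ cells/well, in RPMI-1640 with 10% FBS. Eight concentrations, 0.125-32 µg/ml, DMSO ≤0.32% v/v, each in triplicate. Exposure 24 or 48 h at 37 °C, 5% CO₂, then MTT for 4 h. Formazan dissolved in SDS/DMF, absorbance read at 570 nm. Viability calculated relative to untreated cells.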
On the technique in general: Tetrazolium dyes change colour on reduction, which living cells bring about.

The test system of series [3] is Candida albicans. The series can be described thus: Antibiofilm activity against Candida albicans SC5314 assessed as inhibition of biofilm formation by turbidity based visual inspection method. The class given is functional. In short, it runs like this: (§3)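 C. albicans SC5314 biofilms grown on a 96-peg lid (Calgary device, MBEC protocol) from 10^6 cfu/ml inoculum for 24 h at 37 °C. Pegs rinsed in 0.9% saline, then challenged 24 h at 35 °C with twofold dilutions, 512-0.5 µg/ml. MBIC: no well turbidity by visual inspection. MBEC: pegs sonicated into RPMI/2% glucose, regrowth overnight, OD 550 nm plus visual turbidity.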

The subject of series [4] is Candida albicans. Description: Disruption of Candida albicans SC5314 pre-formed mature biofilm assessed as reduction in biofilm biomass incubated for 24 hrs by spectrophotometry. It counts as functional. In short, it runs like this:
as §3

Series [5] can be described thus: Cytotoxicity against human U937 cells assessed as cell viability at >= 8 ug/ml incubated for 24 to 48 hrs by MTT assay. The class given is cell-based, U-937. The settings on record: read-out: Activity. The method in brief: as §2

The structures appear in SMILES notation. ≈ marks a conversion by molar mass, not a printed value. Where only a bound is given, the exact number is not on record here.

With `Cl.O=C(OC(Cn1ccnc1)c1ccc(Cl)cc1Cl)c1ccc([N+](=O)[O-])cc1` (racemic), the MIC in the series on Candida albicans [1] is more than 300 µg/mL; in the series with Candida parapsilosis, 4 µg/mL; in the series with Candida albicans [2] it was 8 µg/mL; in the series with Pichia kudriavzevii, 32 µg/mL; with Candida tropicalis, 8 µg/mL.
Regarding `Cl.O=C(OC(Cn1ccnc1)c1ccc(Cl)cc1Cl)c1ccc(Cl)cc1Cl` (racemic), the MIC amounted to 300 µg/mL against Candida albicans [1], 128 µg/mL with Candida parapsilosis, 128 µg/mL with Candida albicans [2] and 256 µg/mL in the series on Pichia kudriavzevii.
As to `Cl.O=C(/C=C/c1ccccc1)OC(Cn1ccnc1)c1ccc(Cl)cc1Cl` (racemic), the MIC with Candida parapsilosis is 1 µg/mL; in the series with Candida albicans [2] it was 0.5 µg/mL; in the series with Pichia kudriavzevii it was 1 µg/mL; in the series on Candida tropicalis, 4 µg/mL. Moreover, the Activity result in the series with U-937 is reported as “Non-Toxic”. The MBIC in the series on Candida albicans [3] was 0.5 µg/mL. The MBEC with Candida albicans [4] was determined as 64 µg/mL.
In the case of `Cl.O=C(OC(Cn1ccnc1)c1ccc(Cl)cc1Cl)c1ccc(-c2ccccc2)cc1` (racemic), the MIC in the series with Candida parapsilosis was 0.25 µg/mL; in the series on Candida albicans [2] it was 0.25 µg/mL; in the series on Pichia kudriavzevii, 1 µg/mL; in the series with Candida tropicalis it was 512 µg/mL. Besides, the viability in series [5] is less than 80%. Besides, in the series on Candida albicans [3], the MBIC was determined as 2 µg/mL. In addition, in the series with Candida albicans [4], the MBEC worked out at 256 µg/mL.
In the case of `COc1ccc(C(=O)O/N=C(\Cn2ccnc2)c2ccc(Cl)cc2Cl)cc1`, the MIC with Candida parapsilosis amounted to 1 µg/mL (≈ 2.47 µM); in the series with Candida albicans [2], 0.5 µg/mL (≈ 1.24 µM); in the series on Pichia kudriavzevii, 1 µg/mL (≈ 2.47 µM); in the series with Candida tropicalis, 64 µg/mL (≈ 158 µM). For the same compound, the Activity result with U-937 was “Non-Toxic”. For the same compound, in the series on Candida albicans [3], the MBIC is 2 µg/mL. Also, in the series on Candida albicans [4], the MBEC worked out at 512 µg/mL.
In the case of `O=C(O/N=C(\Cn1ccnc1)c1ccc(Cl)cc1Cl)c1ccc(-c2ccccc2)cc1`, the MIC in the series with Candida parapsilosis was 1 µg/mL (≈ 2.22 µM); with Candida albicans [2], 1 µg/mL (≈ 2.22 µM); with Pichia kudriavzevii, 1 µg/mL (≈ 2.22 µM); in the series on Candida tropicalis, 256 µg/mL (≈ 568 µM). Further, the Activity entry with U-937 is “Non-Toxic”. Besides, in the series with Candida albicans [3], the MBIC worked out at 16 µg/mL. In the series on Candida albicans [4], the MBEC is 256 µg/mL.
Take `CC(C)(C)c1ccc(C(=O)OC(Cn2ccnc2)c2ccc(Cl)cc2Cl)cc1.Cl` (racemic): the MIC in the series with Candida albicans [1] came to 10 µg/mL; in the series with Candida parapsilosis it was 128 µg/mL; in the series with Candida albicans [2], 128 µg/mL; in the series with Pichia kudriavzevii, 256 µg/mL.

By MIC is commonly meant the lowest concentration found to suppress growth.
